Hits are enriched below; roughly 4.4% of the tested compounds scored in any of these assays.
MPTP block: permeability transition pore inhibition; isolated mouse mitochondria, Ca2+ swelling absorbance, 30 min; inhibition, % at 10 µM; 1.4% of 360,000 active;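 active means inhibition of 50% or more, scaled per plate between neutral and stimulator controls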;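 further: 0% = DMSO wells given calcium and 100% = 1 mM EGTA wells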
SENP1 FRET inh: inhibitors of human SENP1 SUMO protease catalytic domain | recombinant SENP1 catalytic domain, CyPet-SUMO1-YPet FRET cleavage | inhibition, % at 10 µM | 0.21% of 360,000 active | AID 624204;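 active means inhibition at least 30% at 10 µM, raw YFP signal under a set limit, fluorescence ratio 0.5 to 1.5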;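 further: 0% = enzyme with DMSO and 100% = no enzyme wells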
Target sequence (Q9P0U3 419-644 limits assumed): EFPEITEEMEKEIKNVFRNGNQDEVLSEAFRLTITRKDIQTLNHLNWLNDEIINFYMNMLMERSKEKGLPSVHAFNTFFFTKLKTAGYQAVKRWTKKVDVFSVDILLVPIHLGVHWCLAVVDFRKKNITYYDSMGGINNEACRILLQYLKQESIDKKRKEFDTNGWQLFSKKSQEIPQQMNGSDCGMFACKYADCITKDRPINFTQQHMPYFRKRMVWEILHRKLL
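Controls: no-enzyme wells low, DMSO-plus-enzyme wells high control. Test system: human recombinant His6-tagged SENP1 catalytic domain enzyme. Reagent: SFCypet-SUMO1-SFYpet FRET protein substrate, 25 nM final. Doses: one dose per compound, 10 µM, 0.5% DMSO. Detection: FRET, CFP and YFP emission. Timing: 50 min reaction at room temperature.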
NR3A LBD binder: modulates the human NR3A ligand-binding domain; NR3A LBD differential scanning fluorimetry, Tm shift; 0% = protein alone, 100% = glycine-bound protein; Tm shift relative to glycine control, % at 25 µM; 2.5% of 340,000 active; AID 1259313;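 active means melting temperature shift of at least 10% of the positive control shift, at one fixed dose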
EBI2 block: antagonists of human EBI2 receptor. P32249. EBI2 beta-arrestin recruitment, luminescence, 7a,25-OHC stimulated. inhibition, % at 5 µM. 0.81% of 360,000 active; in the data active means inhibition above about 38%;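 further: enzyme fragment complementation signal reports receptor beta-arrestin coupling in cells; 0% = agonist plus DMSO wells and 100% = wells without agonist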
Target sequence (P32249 whole entry, looked up, the tested form may be a part): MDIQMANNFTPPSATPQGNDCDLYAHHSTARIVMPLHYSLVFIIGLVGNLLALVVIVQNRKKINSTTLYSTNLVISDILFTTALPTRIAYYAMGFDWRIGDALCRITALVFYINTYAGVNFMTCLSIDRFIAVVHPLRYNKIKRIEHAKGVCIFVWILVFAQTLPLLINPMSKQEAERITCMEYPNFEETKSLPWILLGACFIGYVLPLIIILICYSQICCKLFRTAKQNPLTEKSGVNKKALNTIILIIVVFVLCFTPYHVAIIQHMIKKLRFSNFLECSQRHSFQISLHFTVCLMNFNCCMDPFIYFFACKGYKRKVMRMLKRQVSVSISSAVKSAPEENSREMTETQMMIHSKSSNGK
MPTP counter: Rhodamine 123 counter-screen of mitochondrial pore hits; shares compounds with MPTP block; AID 624504; isolated mitochondria, membrane potential, Rhodamine 123 fluorescence; 78% of 5,000 active; inhibition, % at 10 µM; in the data active means inhibition above about 22%;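 further: 0% = DMSO vehicle and 100% = positive control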
Starred values were filed as active, the others as inactive.

O=S(=O)(c1ccc(Cl)nc1)N1CCOCC1 was read as MPTP block 0, SENP1 FRET inh 0, NR3A LBD binder 2 and EBI2 block 4.
CC(=O)Nc1ccc(-n2nnnc2SCC(=O)NCc2cccs2)cc1 was read as MPTP block 0, SENP1 FRET inh 1, NR3A LBD binder -2 and EBI2 block 11.
C=CC[C@@H](Cc1ccc(F)cc1)C(=O)OC[C@@H]1CCCN1C(=O)[C@H](CC=C)CC(=O)NCCO was read as MPTP block -1, SENP1 FRET inh 1, NR3A LBD binder 1 and EBI2 block 1.
`CCc1ccccc1NC(=S)NCCSc1ccc(Cl)cc1` gave MPTP block 94*, SENP1 FRET inh 2, NR3A LBD binder -1, EBI2 block 5 and MPTP counter 94*.
c1ccc(Nc2nc(-c3ccccn3)cs2)cc1 was read as MPTP block 0, SENP1 FRET inh 7, NR3A LBD binder 4 and EBI2 block 26.
Cc1ncc([N+](=O)[O-])n1CCOC(=O)Nc1ccc([N+](=O)[O-])cc1 was read as MPTP block 77*, SENP1 FRET inh 1, NR3A LBD binder -2, EBI2 block -2 and MPTP counter 71*.
For OCCNCc1cc(Br)ccc1OCc1ccc(Cl)cc1 the results were MPTP block 4, SENP1 FRET inh 0, NR3A LBD binder 1 and EBI2 block -7.
O=C(Nc1cccc(Cl)c1)Nc1cc(S(=O)(=O)N2CCOCC2)ccc1N1CCCC1 was read as MPTP block 87*, SENP1 FRET inh 1, NR3A LBD binder 3, EBI2 block 3 and MPTP counter 75*.
For Cc1c(Cl)cccc1NC(=S)NCCc1ccc(Cl)cc1 the results were MPTP block 85*, SENP1 FRET inh 5, NR3A LBD binder 0, EBI2 block 18 and MPTP counter 81*.
CCOc1ccc(C(=O)N/N=C/c2ccc(SC)cc2)cc1 was read as MPTP block 2, SENP1 FRET inh 3, NR3A LBD binder 0 and EBI2 block -3.
Screening C[n+]1ccc(/C=N/Nc2nc(Cl)c(C#N)c(Cl)c2Cl)cc1 returned MPTP block 103*, SENP1 FRET inh -39, NR3A LBD binder 1, EBI2 block 0 and MPTP counter 76*.
Fc1ccc(NC(=S)NCCc2ccc(Cl)cc2)cc1 was read as MPTP block 89*, SENP1 FRET inh 3, NR3A LBD binder 23*, EBI2 block 11 and MPTP counter 90*.
Screening CC(C)(O)CNC(=O)Nc1ccc(Cl)c(Cl)c1 returned MPTP block 15, SENP1 FRET inh 1, NR3A LBD binder 1 and EBI2 block 8.
For S=C(Nc1ccc(Cc2ccncc2)cc1)Nc1cccc(Cl)c1 the results were MPTP block 93*, SENP1 FRET inh -1, NR3A LBD binder 0, EBI2 block -2 and MPTP counter 81*.
CC(NC(=O)CCc1nnc(CCCc2ccccc2)o1)c1ccccc1 (stereo not drawn) was read as MPTP block 1, SENP1 FRET inh -2, NR3A LBD binder -3 and EBI2 block 7.
For OC(c1cccc(OCc2ccccc2)c1)c1nnc(-c2ccccc2)o1 (stereo not drawn) the results were MPTP block 104*, SENP1 FRET inh 0, NR3A LBD binder -24, EBI2 block 1 and MPTP counter 96*.
Screening COc1cc(/C=N/NC(=O)c2ccc(CN3c4cccc5cccc(c45)S3(=O)=O)cc2)cc(OC)c1O returned MPTP block 0, SENP1 FRET inh 2, NR3A LBD binder 2 and EBI2 block 9.
Screening O=c1c2c(C(F)(F)F)cc(C(F)(F)F)nc2[nH]n1-c1ccccc1 returned MPTP block 90*, SENP1 FRET inh 0, NR3A LBD binder 0, EBI2 block -3 and MPTP counter 68*.
For CC(=O)Nc1ccc(Oc2cc(NC(C)=O)cc([N+](=O)[O-])c2)cc1 the results were MPTP block 0, SENP1 FRET inh 2, NR3A LBD binder -3 and EBI2 block -13.
CN(Cc1ccc(OCC(O)CN2CCCCC2)cc1)Cc1ccnc2ccccc12 (stereo not drawn) was read as MPTP block 95*, SENP1 FRET inh -13, NR3A LBD binder -2, EBI2 block 1 and MPTP counter 106*.
Cc1ccc(N2CC(NC(=O)C(=O)c3c[nH]c4ccccc34)CC2=O)cc1C (stereo not drawn) was read as MPTP block -1, SENP1 FRET inh 1, NR3A LBD binder 0 and EBI2 block 13.
Screening CC(C)CC(C(=O)Nc1ccccc1)N1C(=O)C2C3C=CC(C3)C2C1=O (stereo not drawn) returned MPTP block 1, SENP1 FRET inh 1, NR3A LBD binder -1 and EBI2 block 0.
COc1ccc2sc(N(CCCN(C)C)C(=O)c3ccc(S(=O)(=O)N4CCCc5ccccc54)cc3)nc2c1 was read as MPTP block 86*, SENP1 FRET inh 1, NR3A LBD binder -10, EBI2 block 9 and MPTP counter -19.
For COCCN(C(=O)COC(=O)c1cccc2ccccc12)c1c(N)n(Cc2ccccc2)c(=O)[nH]c1=O the results were MPTP block 0, SENP1 FRET inh 0, NR3A LBD binder 6 and EBI2 block -8.
Oc1cccc2c(NC(=S)Nc3ccc(SC(F)F)cc3)cccc12 was read as MPTP block 88*, SENP1 FRET inh -30, NR3A LBD binder 25*, EBI2 block 9 and MPTP counter 88*.
Screening Cc1ccc(S(=O)(=O)Cn2nnnc2C(CC(C)C)N2CCN(C3CCCC3)CC2)cc1 (stereo not drawn) returned MPTP block -2, SENP1 FRET inh -2, NR3A LBD binder 0 and EBI2 block 9.
CCC(C)(C)NC(=S)Nc1ccc(-c2nc3ccc(C)cc3s2)cc1 was read as MPTP block 85*, SENP1 FRET inh -25, NR3A LBD binder 31*, EBI2 block 18 and MPTP counter 34*.
CCCCn1c(NC(=O)c2ccccc2Cl)c(C#N)c2nc3ccccc3nc21 was read as MPTP block 96*, SENP1 FRET inh -22, NR3A LBD binder 4, EBI2 block 1 and MPTP counter 70*.
For COc1ccccc1NS(=O)(=O)c1ccc(-c2cnc(C3CC3)o2)cc1 the results were MPTP block -1, SENP1 FRET inh 1, NR3A LBD binder 2 and EBI2 block -8.
CC(=O)NC(CC(=O)NCc1ccncc1)c1ccccc1 (stereo not drawn) was read as MPTP block 1, SENP1 FRET inh 0, NR3A LBD binder -1 and EBI2 block -5.
Fc1ccc(CNC(=S)Nc2ccc(Cl)cc2Cl)cc1 was read as MPTP block 100*, SENP1 FRET inh 2, NR3A LBD binder -9, EBI2 block -10 and MPTP counter 106*.
Screening CC(=O)c1c(C)[nH]c(C(=O)OCc2ccc(F)cc2Cl)c1C returned MPTP block 78*, SENP1 FRET inh 1, NR3A LBD binder 0, EBI2 block -7 and MPTP counter 69*.

Screening results: PubChem BioAssay, Sanford-Burnham Center for Chemical Genomics
